Several values for one entry are separate records, joined by “and”; a condition that tells them apart may be missing. Equal entries are not always repeated.
Test system: Fibroblast
Assay: Multiplex assay against human fibroblast
Assay type: toxicity, cell-based
Procedure, shortened: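 Tubulin, mitochondrial-mass and membrane-permeability phenotypes are per cents of healthy-nucleus cells. Cells were gated by CellPathfinder machine learning into Hoechst high-intensity objects or normal cells, normal cells into healthy, pyknosed or fragmented nuclei, and pyknosed cells into mitotic or apoptotic. Before that, live cells stained at seeding with Hoechst33342, BioTracker Green Microtubule Cytoskeleton Dye, MitoTracker Red and Annexin V Alexa Fluor 680 were imaged on a CQ1 microscope at 37°C and 5% CO2 after compound addition.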

[1] = 12 h, 1 µM, compound concentration 1 uM
[2] = 12 h, 10 µM, compound concentration 10 uM
[3] = 24 h, 1 µM, compound concentration 1 uM
[4] = 24 h, 10 µM, compound concentration 10 uM
[5] = 48 h, 1 µM, compound concentration 1 uM
[6] = 48 h, 10 µM, compound concentration 10 uM

For `CC(C)(c1ccc(O)cc1)c1ccc(O)cc1` [BISPHENOL A], the “Population Apoptotic (%)” value [1] was 18.37% and 18.42%, the “Population Fragmented Nuclei (%)” value [1] was 10.19% and 4.35% and the “Population Healthy Nuclei (%)” value [1] was 58.6% and 79.13%. The “Population Hoechst High Intensity Objects (%)” value [1] was 0%, the “Population Membrane Permeable-Phenotype (%)” value [1] was 2.17% and 2.75% and the “Population Mitochondria Different-Phenotype (%)” value [1] was 8.7% and 5.49%. The “Population Mitotic Cells (%)” value [1] was 81.63% and 81.58%, the “Population Normal (%)” value [1] was 100% and the “Population Pyknosed Nuclei (%)” value [1] was 31.21% and 16.52%. The “Population Tubulin-Different-Phenotype (%)” value [1] was 15.22% and 10.44%, the “Total Cell Count” value [1] was 157 and 230 and the “Population Apoptotic (%)” value [2] was 4.76% and 2.94%. For the same molecule, the “Population Fragmented Nuclei (%)” value [2] was 8.94% and 3.67%, the “Population Healthy Nuclei (%)” value [2] was 67.6% and 82.45% and the “Population Hoechst High Intensity Objects (%)” value [2] was 0%. For the same molecule, the “Population Membrane Permeable-Phenotype (%)” value [2] was 3.31% and 0.99%, the “Population Mitochondria Different-Phenotype (%)” value [2] was 7.44% and 5.45% and the “Population Mitotic Cells (%)” value [2] was 95.24% and 97.06%. The “Population Normal (%)” value [2] was 100%, the “Population Pyknosed Nuclei (%)” value [2] was 23.46% and 13.88% and the “Population Tubulin-Different-Phenotype (%)” value [2] was 14.88% and 19.31%. For the same molecule, the “Total Cell Count” value [2] was 179 and 245, the “Population Fragmented Nuclei (%)” value [3] was 7.23% and 3.8% and the “Population Healthy Nuclei (%)” value [3] was 68.07% and 86.92%. The “Population Hoechst High Intensity Objects (%)” value [3] was 0%, the “Population Membrane Permeable-Phenotype (%)” value [3] was 4.42% and 3.88% and the “Population Mitochondria Different-Phenotype (%)” value [3] was 5.31% and 2.91%. The “Population Mitotic Cells (%)” value [3] was 90.24% and 59.09%, the “Population Normal (%)” value [3] was 100% and the “Population Pyknosed Nuclei (%)” value [3] was 24.7% and 9.28%. For the same molecule, the “Population Tubulin-Different-Phenotype (%)” value [3] was 14.16% and 12.14%, the “Total Cell Count” value [3] was 166 and 237 and the “Population Apoptotic (%)” value [4] was 6.45% and 4.76%. For the same molecule, the “Population Fragmented Nuclei (%)” value [4] was 7.18% and 3.7%, the “Population Healthy Nuclei (%)” value [4] was 76.92% and 87.65% and the “Population Hoechst High Intensity Objects (%)” value [4] was 0%. For the same molecule, the “Population Membrane Permeable-Phenotype (%)” value [4] was 2.67% and 1.88%, the “Population Mitochondria Different-Phenotype (%)” value [4] was 6% and 4.23% and the “Population Mitotic Cells (%)” value [4] was 93.55% and 95.24%. The “Population Normal (%)” value [4] was 100%, the “Population Pyknosed Nuclei (%)” value [4] was 15.9% and 8.64% and the “Population Tubulin-Different-Phenotype (%)” value [4] was 16% and 16.43%. For the same molecule, the “Total Cell Count” value [4] was 195 and 243, the “Population Apoptotic (%)” value [5] was 50% and 33.33% and the “Population Fragmented Nuclei (%)” value [5] was 8.98% and 4.96%. The “Population Healthy Nuclei (%)” value [5] was 86.23% and 86.36%, the “Population Hoechst High Intensity Objects (%)” value [5] was 0% and the “Population Membrane Permeable-Phenotype (%)” value [5] was 0.69% and 2.39%. For the same molecule, the “Population Mitochondria Different-Phenotype (%)” value [5] was 11.11% and 3.83%, the “Population Mitotic Cells (%)” value [5] was 50% and 66.67% and the “Population Normal (%)” value [5] was 100%. For the same molecule, the “Population Pyknosed Nuclei (%)” value [5] was 4.79% and 8.68%, the “Population Tubulin-Different-Phenotype (%)” value [5] was 3.47% and 12.92% and the “Total Cell Count” value [5] was 167 and 242. For the same molecule, the “Population Apoptotic (%)” value [6] was 25% and 14.29%, the “Population Fragmented Nuclei (%)” value [6] was 8.49% and 3.36% and the “Population Healthy Nuclei (%)” value [6] was 85.85% and 90.76%. The “Population Hoechst High Intensity Objects (%)” value [6] was 0%, the “Population Membrane Permeable-Phenotype (%)” value [6] was 0% and 4.63% and the “Population Mitotic Cells (%)” value [6] was 75% and 85.71%. For the same molecule, the “Population Normal (%)” value [6] was 100%, the “Population Pyknosed Nuclei (%)” value [6] was 5.66% and 5.88% and the “Population Tubulin-Different-Phenotype (%)” value [6] was 7.14% and 18.52%. For the same molecule, the “Total Cell Count” value [6] was 212 and 238.

— ChEMBL document CHEMBL5724801, “EUbOPEN Chemogenomics Library - Multiplex” (2024)
